# Data reported in ChEMBL document CHEMBL2385003, “Oleuropein protects against dextran sodium sulfate-induced chronic colitis in mice” (J Nat Prod, 2013).
# Active and inactive are the calls of the source. The calls are words filed in the database; no cut-off is given here.
# Key:
# IEC-18 [1] = assay: Inhibition of LPS-induced p38 MAPK phosphorylation in rat IEC-18 cells at 10 uM incubated for 1 hr prior to LPS challenge measured after 30 mins by Western blot analysis; assay type: cell-based
# Summary of the method: (§1)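 IEC-18 rat intestinal epithelial cells were seeded at 2.5 × 10^5 cells/mL in DMEM (4.5 g/L glucose, 5% FBS) at 37 °C and 5% CO2. After 24 h the medium was switched to 0.5% FBS. Cells were pretreated with compound for 1 h, then stimulated with LPS 1 μg/mL: 30 min for phospho-p38 and 24 h for COX-2. Cytosolic protein (25 μg) was run on Western blots. Each result is the mean of at least three independent experiments.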
# IEC-18 [2] = assay: Inhibition of p38 MAPK-induced COX-2 expression in rat IEC-18 cells at 10 uM incubated for 1 hr prior to LPS challenge measured after 24 hrs by Western blot analysis; assay type: cell-based; summary of the method: as §1
# [3] = Antiproliferative activity against rat IEC-18 cells at 10 uM after 24 hrs by MTT assay; assay type: cell-based; conditions: iec-18, 24 h
# [4] = Wound healing activity in rat IEC-18 cells assessed as reduction of cell migration at 10 uM after 24 hrs relative to control; assay type: functional; design: scale not given: the % may be the effect or the level left
# Summary of the method: (§2)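 Confluent IEC-18 cells (from 2.5 × 10^5 cells/mL seeding) were moved to 0.5% FBS DMEM and scraped. They were then treated with test substance at 10 and 100 μM, or dexamethasone 10 μM. Migration was counted blind as cells crossing the wound border in a defined area from 0 to 24 h, using photomicrographs at 200×. n = 10.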
# IEC-18 [5] = assay: Inhibition of LPS-induced p38 MAPK phosphorylation in rat IEC-18 cells at 100 uM incubated for 1 hr prior to LPS challenge measured after 30 mins by Western blot analysis; assay type: cell-based
# Summary of the method: (§3)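 IEC-18 cells were seeded at 2.5 × 10^5 cells/mL in DMEM with 5% FBS; after 24 h the medium was switched to 0.5% FBS. Cells were pretreated 1 h with test substance at 100 μM (SB 203580 10 μM as reference), then given LPS 1 μg/mL. Phospho-p38 was read at 30 min and COX-2 at 24 h by Western blot (25 μg protein, 1:1000 antibodies, β-actin normalized). n = 6.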
# Mus musculus [6] = assay: (§4) Antiinflammatory activity in C57BL/6 mouse DSS-induced chronic colitis model assessed as up regulation of annexin A1 mRNA expression in colon at 500 mg/kg/day administered through diet for total of 4 weeks for alternative weeks with water measured after 56 days by RT-PCR analysis relative to DSS-treated control; assay type: functional
# Summary of the method: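 Female C57BL/6 mice (6−8 weeks, 18−20 g) got four cycles of 7 days DSS in drinking water (1% cycles 1–2, 2% cycles 3–4) then 7 days water, with diet at 0.25% test agent throughout. Colons were taken at day 56. cDNA from 500 ng RNA was amplified with annexin A1 primers (25 cycles: 94/60/72 °C, 1 min each) and run on 2% agarose gel.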
# Mus musculus [7] = assay: as §4, with “downregulation” for “up regulation”, “COX-2” for “annexin A1 mRNA”, “Western blot” for “RT-PCR”, “mouse” for “control”; assay type: functional
# Mus musculus [8] = assay: (§5) Antiinflammatory activity in C57BL/6 mouse DSS-induced chronic colitis model assessed as decrease in eosinophil peroxidase activity measured reduction of eosinophil accumulation in colon at 500 mg/kg/day administered through diet for total of 4 weeks for alternative weeks with water measured after 56 days by spectrophotometric analysis relative to DSS-treated mouse; assay type: functional; design: scale not given: the % may be the effect or the level left
# Summary of the method: (§6)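 Female C57BL/6 mice, 6−8 weeks, 18−20 g. Four DSS cycles in drinking water (1% in cycles 1–2, 2% in cycles 3–4; each 7 days DSS, then 7 days water). Diet held 0.25% test substance (about 500 mg/kg/day). Colons taken at day 56 and homogenized in 80 mM phosphate pH 5.4 with 0.5% HTAB. MPO read with TMB/H2O2, 37 °C 3 min, 630 nm. EPO read with o-phenylenediamine/H2O2, 2 min room temperature, 490 nm. NAG read with 4-nitrophenyl N-acetyl-β-D-glucosaminide, 37 °C 5 min, 405 nm. Mean ± SEM, n = 7.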
# Mus musculus [9] = assay: (§7) Antiinflammatory activity in C57BL/6 mouse DSS-induced chronic colitis model assessed as downregulation of p38 MAPK phosphorylation in colon at 500 mg/kg/day administered through diet for 4 weeks measured after 56 days by Western blot analysis relative to DSS-treated mouse; assay type: functional
# Mus musculus [10] = assay: Antiinflammatory activity in C57BL/6 mouse DSS-induced chronic colitis model assessed as decrease in severity of progressive chronic injury at 500 mg/kg/day administered through diet for total of 4 weeks for alternative weeks with water measured after 56 days; assay type: functional, organism-based
# [11] = Antiproliferative activity against rat IEC-18 cells at 10 to 100 uM after 24 hrs by MTT assay; assay type: cell-based; conditions: iec-18, 24 h
# Summary of the method: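 IEC-18 rat epithelial cells (passages 18–22) were seeded at 2.5 × 10^5 cells/mL in DMEM (4.5 g/L glucose, 5% FBS). After 24 h the medium was switched to 0.5% FBS and test substance was added at 10 and 100 μM, with dexamethasone 10 μM as reference. Proliferation was read by MTT at 24 h. n = 10.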
# Mus musculus [12] = assay: Antiinflammatory activity in C57BL/6 mouse DSS-induced chronic colitis model assessed as induction of IL-10 production in colon at 500 mg/kg/day administered through diet for total of 4 weeks for alternative weeks with water measured after 56 days by ELISA relative to DSS-treated mouse; assay type: functional; conditions: C57BL/6, Colon
# Summary of the method: (§8)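 Mice were female C57BL/6 on the chronic DSS schedule: 1% DSS in cycles 1–2, 2% in cycles 3–4, each cycle 7 days DSS then 7 days water. Diet carried 0.25% test substance for 56 days. Colon powder was suspended 20% w/v in PBS/0.1% NP-40, sonicated and spun at 20000g. IL-6, IL-1β and IL-10 were measured in supernatants by ELISA as pg/mL per mg protein. Mean ± SEM, n = 7.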
# Mus musculus [13] = assay: Toxicity in C57BL/6 mouse assessed as effect on viability at 500 mg/kg/day administered through diet for total of 4 weeks for alternative weeks with water measured after 56 days; assay type: organism-based; conditions: in vivo, 1344 h
# Mus musculus [14] = assay: as §7, with “iNOS expression” for “p38 MAPK phosphorylation”, “for total of” for “for”, “weeks for alternative weeks with water” for “weeks”; assay type: functional
# Mus musculus [15] = assay: Antiinflammatory activity in C57BL/6 mouse DSS-induced chronic colitis model assessed as reduction of mucosal injury at 500 mg/kg/day administered through diet for total of 4 weeks for alternative weeks with water measured after 56 days by hematoxylin-eosin staining; assay type: functional, organism-based
# Mus musculus [16] = assay: Antiinflammatory activity in C57BL/6 mouse DSS-induced chronic colitis model assessed as reduction of edema at 500 mg/kg/day administered through diet for total of 4 weeks for alternative weeks with water measured after 56 days by hematoxylin-eosin staining; assay type: functional, organism-based
# IEC-18 [17] = assay: Inhibition of p38 MAPK-induced COX-2 expression in rat IEC-18 cells at 100 uM incubated for 1 hr prior to LPS challenge measured after 24 hrs by Western blot analysis; assay type: cell-based; summary of the method: as §3
# Mus musculus [18] = assay: Antiinflammatory activity in C57BL/6 mouse DSS-induced chronic colitis model assessed as reduction of rectal bleeding at 500 mg/kg/day administered through diet for total of 4 weeks for alternative weeks with water measured after 56 days; assay type: functional, organism-based
# Summary of the method: (§9)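 Mice and schedule as in the chronic DSS model: four 7-day DSS cycles (1%, 1%, 2%, 2%), each followed by 7 days water, with a diet containing 0.25% test substance. At day 56, stool consistency (normal, loose, diarrhea) and gross rectal bleeding (visible fecal blood, anal examination) were scored within the DAI. n = 10.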
# Mus musculus [19] = assay: as §5, with “N-acetylglucosaminidase” for “eosinophil peroxidase”, “macrophage” for “eosinophil”; assay type: functional; design: scale not given: the % may be the effect or the level left; summary of the method: as §6
# Mus musculus [20] = assay: as §5, with “myeloperoxidase” for “eosinophil peroxidase”, “neutrophil” for “eosinophil”; assay type: functional; design: scale not given: the % may be the effect or the level left; summary of the method: as §6
# [21] = Wound healing activity in rat IEC-18 cells assessed as induction of wound closure at 10 uM after 24 hrs relative to dexamethasone; assay type: functional; summary of the method: as §2
# Mus musculus [22] = assay: Antiinflammatory activity in C57BL/6 mouse DSS-induced chronic colitis model assessed as reduction of stool consistency at 500 mg/kg/day administered through diet for total of 4 weeks for alternative weeks with water measured after 56 days; assay type: functional, organism-based; summary of the method: as §9
# Mus musculus [23] = assay: Antiinflammatory activity in C57BL/6 mouse DSS-induced chronic colitis model assessed as effect on NFkappaB pathway in colon at 500 mg/kg/day administered through diet for total of 4 weeks for alternative weeks with water measured after 56 days by Western blot analysis; assay type: functional, organism-based
# Mus musculus [24] = assay: Antiinflammatory activity in C57BL/6 mouse DSS-induced chronic colitis model assessed as reduction of colon weight to length ratio at 500 mg/kg/day administered through diet for total of 4 weeks for alternative weeks with water measured after 56 days; assay type: functional, organism-based
# Summary of the method: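 Female C57BL/6 mice received four DSS cycles: 7 days DSS in drinking water (1%, then 2% in cycles 3–4) followed by 7 days water. Diet contained 0.25% test substance, about 500 mg/kg/day. At day 56, colons were removed, rinsed in cold PBS, blotted, weighed and measured to give weight/length (mg/cm). n = 10.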
# Mus musculus [25] = assay: Antiinflammatory activity in C57BL/6 mouse DSS-induced chronic colitis model assessed as inhibition of IL-6 production in colon at 500 mg/kg/day administered through diet for total of 4 weeks for alternative weeks with water measured after 56 days by ELISA relative to DSS-treated mouse; assay type: functional; conditions: C57BL/6, Colon; summary of the method: as §8
# [26] = Wound healing activity in rat IEC-18 cells assessed as induction of wound closure at 100 uM after 24 hrs relative to dexamethasone; assay type: functional; summary of the method: as §2
# Mus musculus [27] = assay: Antiinflammatory activity in C57BL/6 mouse DSS-induced chronic colitis model assessed as inhibition of IL-1beta production in colon at 500 mg/kg/day administered through diet for total of 4 weeks for alternative weeks with water measured after 56 days by ELISA relative to DSS-treated mouse; assay type: functional; conditions: C57BL/6, Colon; summary of the method: as §8
# Mus musculus [28] = assay: Antiinflammatory activity in C57BL/6 mouse DSS-induced chronic colitis model assessed as prevention of body weight loss at 500 mg/kg/day administered through diet for total of 4 weeks for alternative weeks with water measured after 56 days; assay type: functional, organism-based
# Mus musculus [29] = assay: Antiinflammatory activity in C57BL/6 mouse DSS-induced chronic colitis model assessed as leukocyte infiltration into mucosal tissue at 500 mg/kg/day administered through diet for total of 4 weeks for alternative weeks with water measured after 56 days by hematoxylin-eosin staining; assay type: functional, organism-based
structure (smiles),measurement,setting,value
C[S+]([O-])c1ccc(-c2nc(-c3ccc(F)cc3)c(-c3ccncc3)[nH]2)cc1 (centres undefined),inhibition,IEC-18 [1],Active
same,inhibition,IEC-18 [2],70%
C[C@@H]1C[C@H]2[C@@H]3CCC4=CC(=O)C=C[C@]4(C)[C@@]3(F)[C@@H](O)C[C@]2(C)[C@@]1(O)C(=O)CO [DEXAMETHASONE],Activity,[3],Non-toxic
same,Activity,[4],20%
C/C=C1/[C@H](O[C@@H]2O[C@H](CO)[C@@H](O)[C@H](O)[C@H]2O)OC=C(C(=O)OC)[C@H]1CC(=O)OCCc1ccc(O)c(O)c1 [OLEUROPEIN],inhibition,IEC-18 [5],Active
same,fold change (FC),Mus musculus [6],46
same,Activity,Mus musculus [7],68%
same,Activity,Mus musculus [8],46%
same,Activity,Mus musculus [9],<=65%
same,Activity,Mus musculus [10],Active
same,Activity,[11],Non-toxic
same,induction in vivo at 500 mg/kg/day,Mus musculus [12],34%
same,Activity,Mus musculus [13],Non-toxic
same,Activity,Mus musculus [14],58%
same,Activity,Mus musculus [15],Active
same,Activity,Mus musculus [16],Active
same,inhibition,IEC-18 [17],83%
same,Activity,Mus musculus [18],Active
same,Activity,Mus musculus [19],42%
same,Activity,Mus musculus [20],36%
same,Activity,[21],57%
same,Activity,Mus musculus [22],Active
same,Activity,Mus musculus [23],inactive
same,Activity,Mus musculus [24],Active
same,inhibition in vivo at 500 mg/kg/day,Mus musculus [25],37%
same,Activity,[26],80%
same,inhibition in vivo at 500 mg/kg/day,Mus musculus [27],25%
same,Activity,Mus musculus [28],Active
same,Activity,Mus musculus [29],Active
